Results published in ChEMBL document CHEMBL2380217, “Design, synthesis, and biological evaluation of aminoalkylindole derivatives as cannabinoid receptor ligands with potential for treatment of alcohol abuse” (J Med Chem, 2013).
Calls of active or inactive are those of the source. The rule behind the calls is not given here.

target: Cannabinoid receptor 1 (Mus musculus) (UniProt P47746); experiment: Displacement of [3H]CP-55940 from mouse brain CB1 receptor at 1 uM after 90 mins by scintillation counting analysis; type: tissue-based; details: not given
Method in brief: (§1)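 Buffer: 50 mM Tris, 0.05% BSA, 0.1% ethanol; triplicate. Non-specific binding with 10 μM WIN-55,212-2. Bound ligand collected by GF/B filtration and counted by liquid scintillation. Specific binding expressed as % of that without competitor.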

Chain of Cannabinoid receptor 1 (Mus musculus) (P47746 whole entry): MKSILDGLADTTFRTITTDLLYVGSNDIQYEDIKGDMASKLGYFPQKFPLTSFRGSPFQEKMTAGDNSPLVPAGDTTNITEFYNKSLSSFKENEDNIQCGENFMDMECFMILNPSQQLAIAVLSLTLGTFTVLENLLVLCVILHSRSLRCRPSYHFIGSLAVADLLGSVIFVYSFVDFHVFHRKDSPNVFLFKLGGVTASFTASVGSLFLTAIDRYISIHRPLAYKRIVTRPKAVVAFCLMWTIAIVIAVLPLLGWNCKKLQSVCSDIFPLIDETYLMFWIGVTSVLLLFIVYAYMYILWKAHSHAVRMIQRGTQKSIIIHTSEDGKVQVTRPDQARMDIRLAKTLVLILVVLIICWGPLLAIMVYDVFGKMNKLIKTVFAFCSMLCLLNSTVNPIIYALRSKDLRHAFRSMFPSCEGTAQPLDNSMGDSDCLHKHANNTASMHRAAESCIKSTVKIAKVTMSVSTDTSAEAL

SMILES | Activity
CCCCn1cc(C(=O)Cc2ccc(F)c(F)c2)c2cccc(OC)c21 | 41%
CCCCn1cc(C(=O)Cc2ccc(F)cc2)c2cccc(OC)c21 | 55%
CCCCn1cc(C(=O)Cc2cccc3ccccc23)c2cccc(OC)c21 | 81%
CCCCn1cc(C(=O)Cc2cccc(F)c2F)c2cccc(OC)c21 | 80%
CCCCn1cc(C(=O)Cc2cccc(F)c2)c2cccc(OC)c21 | 63%
CCCCn1cc(C(=O)Cc2ccc(F)cc2)c2cccc(CC)c21 | 63%
CCCCn1cc(C(=O)Cc2cccc3ccccc23)c2cccc(O)c21 | 37%
CCCCn1cc(C(=O)Cc2ccccc2F)c2cccc(OC)c21 | 84%
CCCCn1cc(C(=O)Cc2ccc(OC)cc2)c2cccc(OC)c21 | 38%
CCCCn1cc(Cc2cccc3ccccc23)c2cccc(OC)c21 | 90%
CCCCn1cc(-c2ccc3ccccc3c2)c2cccc(OC)c21 | 82%
CCCCn1cc(C(=O)c2cccc3ccccc23)c2cccc(OC)c21 | 93%
CCCCn1cc(C(=O)Cc2ccccc2)c2cccc(O)c21 | 21%
COc1cccc2c(C(=O)c3cccc4ccccc34)cn(CCN3CCOCC3)c12 | 100%
CCCCn1cc(C(=O)c2cccc3ccccc23)c2cccc(O)c21 | 99%
CCCCn1cc(C(=O)c2ccc(F)cc2)c2cccc(OC)c21 | 84%
CCCCn1cc(C(=O)Cc2ccc(O)cc2)c2cccc(O)c21 | 10%
CCCCn1cc(-c2cccc3ccccc23)c2cccc(OC)c21 | 98%
CCCCn1cc(C(=O)Cc2ccccc2)c2cccc(OC)c21 | 69%
CCCCn1cc(C(=O)c2cccc3ccccc23)c2cc(O)ccc21 | 97%
CCCCn1cc(C(=O)c2cccc3ccccc23)c2cc(OC)ccc21 | 90%
CCCCn1cc(C(=O)Cc2ccc(F)cc2)c2cccc(O)c21 | 29%

target: Cannabinoid receptor 2 (Mus musculus) (UniProt P47936); experiment: Displacement of [3H]CP-55940 from mouse […] CB2 receptor at 1 uM after 90 mins by scintillation counting analysis; type: tissue-based; details: not given; method in brief: as §1
Sequence (P47936 whole entry): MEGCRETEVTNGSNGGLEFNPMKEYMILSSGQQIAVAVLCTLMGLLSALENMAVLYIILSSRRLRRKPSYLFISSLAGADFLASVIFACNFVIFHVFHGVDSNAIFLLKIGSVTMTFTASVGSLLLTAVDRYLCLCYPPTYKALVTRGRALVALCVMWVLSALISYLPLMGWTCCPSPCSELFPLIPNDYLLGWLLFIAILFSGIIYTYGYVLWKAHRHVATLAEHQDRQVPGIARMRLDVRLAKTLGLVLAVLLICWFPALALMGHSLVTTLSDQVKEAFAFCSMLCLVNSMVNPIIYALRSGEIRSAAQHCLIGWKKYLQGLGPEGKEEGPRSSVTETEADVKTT

SMILES | Activity
CCCCn1cc(C(=O)Cc2ccc(F)c(F)c2)c2cccc(OC)c21 | 80%
CCCCn1cc(C(=O)Cc2ccc(F)cc2)c2cccc(OC)c21 | 80%
CCCCn1cc(C(=O)Cc2cccc3ccccc23)c2cccc(OC)c21 | 91%
CCCCn1cc(C(=O)Cc2cccc(F)c2F)c2cccc(OC)c21 | 97%
CCCCn1cc(C(=O)Cc2cccc(F)c2)c2cccc(OC)c21 | 91%
CCCCn1cc(C(=O)Cc2ccc(F)cc2)c2cccc(CC)c21 | 88%
CCCCn1cc(C(=O)Cc2cccc3ccccc23)c2cccc(O)c21 | 21%
CCCCn1cc(C(=O)Cc2ccccc2F)c2cccc(OC)c21 | 99%
CCCCn1cc(C(=O)Cc2ccc(OC)cc2)c2cccc(OC)c21 | 64%
CCCCn1cc(Cc2cccc3ccccc23)c2cccc(OC)c21 | 97%
CCCCn1cc(-c2ccc3ccccc3c2)c2cccc(OC)c21 | 91%
CCCCn1cc(C(=O)c2cccc3ccccc23)c2cccc(OC)c21 | 100%
CCCCn1cc(C(=O)Cc2ccccc2)c2cccc(O)c21 | 20%
COc1cccc2c(C(=O)c3cccc4ccccc34)cn(CCN3CCOCC3)c12 | 100%
CCCCn1cc(C(=O)c2cccc3ccccc23)c2cccc(O)c21 | 90%
CCCCn1cc(C(=O)c2ccc(F)cc2)c2cccc(OC)c21 | 99%
CCCCn1cc(C(=O)Cc2ccc(O)cc2)c2cccc(O)c21 | 10%
CCCCn1cc(-c2cccc3ccccc23)c2cccc(OC)c21 | 97%
CCCCn1cc(C(=O)Cc2ccccc2)c2cccc(OC)c21 | 91%
CCCCn1cc(C(=O)c2cccc3ccccc23)c2cc(O)ccc21 | 91%
CCCCn1cc(C(=O)c2cccc3ccccc23)c2cc(OC)ccc21 | 90%
CCCCn1cc(C(=O)Cc2ccc(F)cc2)c2cccc(O)c21 | 10%

target: Cannabinoid receptor 1 (Mus musculus) (UniProt P47746); experiment: Antagonist activity at CB1 receptor in mouse Neuro2a cells assessed as forskolin-stimulated adenylyl cyclase activity at 1 uM after 15 mins by liquid scintillation spectrophotometry in presence of JWH-073; type: functional, cell-based; details: not given
Method in brief: (§2)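 Neuro2A-WT (endogenous CB1), CHO-hCB2 or CHO-WT cells, 4 million per well, attached overnight. Labelled 4 h at 37 °C with [3H]adenine 2.5 μCi/mL plus 0.5 mM IBMX. Then 15 min at 37 °C in KRH buffer with 0.5 mM IBMX, 10 μM forskolin, and vehicle (0.2% ethanol) or compound (0.1 nM–10 μM), triplicate. Stopped with HCl; [3H]cAMP isolated on acidic alumina, counted by scintillation. Expressed as % of vehicle cAMP. Antagonist added 5 min before agonist.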

SMILES | Activity
CCCCn1cc(Cc2cccc3ccccc23)c2cccc(OC)c21 | Active
CCCCn1cc(-c2ccc3ccccc3c2)c2cccc(OC)c21 | Active
CC1=CC[C@@H]2[C@@H](C1)c1c(O)cc(CC#CCCCNS(C)(=O)=O)cc1OC2(C)C | Active

target: T1, Cannabinoid receptor 2 (Homo sapiens, UniProt P34972); experiment: Agonist activity at human CB2 receptor transfected in CHO cells assessed as inhibition of forskolin-stimulated adenylyl cyclase activity at 10 uM after 15 mins by liquid scintillation spectrophotometry; type: functional, cell-based; details: not given; method in brief: as §2
T1 sequence (P34972 whole entry): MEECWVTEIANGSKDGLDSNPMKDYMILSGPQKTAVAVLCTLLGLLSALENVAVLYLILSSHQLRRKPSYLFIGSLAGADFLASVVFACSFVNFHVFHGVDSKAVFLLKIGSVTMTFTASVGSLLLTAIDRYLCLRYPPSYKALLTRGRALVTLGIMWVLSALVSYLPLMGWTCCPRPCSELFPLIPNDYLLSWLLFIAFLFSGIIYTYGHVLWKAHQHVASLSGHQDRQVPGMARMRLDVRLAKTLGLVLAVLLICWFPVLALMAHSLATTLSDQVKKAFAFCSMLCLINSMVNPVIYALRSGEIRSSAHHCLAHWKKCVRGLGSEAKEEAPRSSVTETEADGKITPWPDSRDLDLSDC

SMILES | inhibition
CCCCn1cc(C(=O)Cc2ccc(F)cc2)c2cccc(OC)c21 | 22%
CCCCn1cc(C(=O)Cc2cccc(F)c2F)c2cccc(OC)c21 | -6%
CCCCn1cc(C(=O)Cc2ccccc2F)c2cccc(OC)c21 | 1%
CCCCn1cc(Cc2cccc3ccccc23)c2cccc(OC)c21 | 33%
CCCCn1cc(-c2ccc3ccccc3c2)c2cccc(OC)c21 | 20.8%
CCCCn1cc(C(=O)c2cccc3ccccc23)c2cccc(OC)c21 | 52%
COc1cccc2c(C(=O)c3cccc4ccccc34)cn(CCN3CCOCC3)c12 | 37%
CCCCn1cc(C(=O)c2cccc3ccccc23)c2cccc(O)c21 | 38%
CCCCn1cc(C(=O)c2ccc(F)cc2)c2cccc(OC)c21 | 38%
CCCCn1cc(-c2cccc3ccccc23)c2cccc(OC)c21 | 37%
CCCCn1cc(C(=O)Cc2ccccc2)c2cccc(OC)c21 | 16%
CCCCn1cc(C(=O)c2cccc3ccccc23)c2cc(O)ccc21 | 37%
CCCCn1cc(C(=O)c2cccc3ccccc23)c2cc(OC)ccc21 | 31%

system: Mus musculus; experiment: Reduction in ethyl alcohol preference in Swiss mouse at 10 mg/kg, ip for 10 days; type: functional, organism-based; set-up: dose 10 mg/kg; details: not given
Method in brief: (§3)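 Male NIH Swiss mice in a two-bottle home-cage choice, 10% (v/v) ethanol vs water, 24 h access. Intake read twice weekly and bottle positions switched. Preference = ethanol/total fluid × 100. After stable baseline (<10% variation over 3 days), 10 mg/kg i.p. daily for 10 days. Vehicle: 8% Tween/92% water, given for 10 days. Body weight tracked.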

SMILES | Activity
CCCCn1cc(Cc2cccc3ccccc23)c2cccc(OC)c21 | Active
CCCCn1cc(-c2ccc3ccccc3c2)c2cccc(OC)c21 | Active
Cc1c(C(=O)NN2CCCCC2)nn(-c2ccc(Cl)cc2Cl)c1-c1ccc(Cl)cc1 [RIMONABANT] | Active

system: Mus musculus; experiment: Inhibition of ethyl alcohol-induced conditioned place preference in Swiss mouse at 10 mg/kg, ip administered 1 hr prior to ethyl alcohol pairing; type: functional, organism-based; set-up: dose 10 mg/kg; details: not given
Method in brief: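 Male NIH Swiss mice in 3-compartment chambers. 30-min pre-test to find preferred side. Then Mon–Thu daily: saline in the preferred side (30 min) and, ~4 h later, 2 g/kg ethanol in the non-preferred side (30 min). Compound 10 mg/kg given 1 h before each ethanol pairing. Friday post-test; score = post minus pre time on the ethanol side. One-way ANOVA with Tukey.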

SMILES | Activity
CCCCn1cc(Cc2cccc3ccccc23)c2cccc(OC)c21 | Active
CCCCn1cc(-c2ccc3ccccc3c2)c2cccc(OC)c21 | Active
Cc1c(C(=O)NN2CCCCC2)nn(-c2ccc(Cl)cc2Cl)c1-c1ccc(Cl)cc1 [RIMONABANT] | Active

system: CHO; experiment: Effect on adenylyl cyclase activity in wild type CHO cells at 10 uM; type: cell-based; details: Cricetulus griseus; method in brief: as §2

SMILES | Activity
CCCCn1cc(Cc2cccc3ccccc23)c2cccc(OC)c21 | inactive
CCCCn1cc(-c2ccc3ccccc3c2)c2cccc(OC)c21 | inactive

system: Mus musculus; experiment: Agonist activity at CB1 receptor in Swiss mouse assessed as hypothermic effect at 10 mg/kg, ip; type: functional, organism-based; set-up: dose 10 mg/kg; details: not given
Method in brief: (§4)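 Male NIH Swiss mice (25–30 g) with glass-encapsulated radiotelemetry probes implanted in the peritoneal cavity; at least 7 days of recovery, housed singly. Baseline recorded for at least 1 hr, then i.p. injection of drug or vehicle. […] Groups of 4–8. One-way ANOVA with Tukey.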

SMILES | Activity
CCCCn1cc(C(=O)c2cccc3ccccc23)c2ccccc21 | Active

system: Mus musculus; experiment: Toxicity in Swiss mouse assessed as reduction in body weight at 10 mg/kg, ip for 10 days; type: organism-based; set-up: dose 10 mg/kg, route intraperitoneal; details: in vivo, 240 h; method in brief: as §3

SMILES | Activity
CCCCn1cc(Cc2cccc3ccccc23)c2cccc(OC)c21 | Non-toxic
CCCCn1cc(-c2ccc3ccccc3c2)c2cccc(OC)c21 | Non-toxic
Cc1c(C(=O)NN2CCCCC2)nn(-c2ccc(Cl)cc2Cl)c1-c1ccc(Cl)cc1 [RIMONABANT] | Toxic

system: Mus musculus; experiment: Antagonist activity at CB1 receptor in Swiss mouse assessed as reduction in hypothermic effect at 10 mg/kg, ip administered 30 mins prior to JWH-073 addition; type: functional, organism-based; set-up: dose 10 mg/kg; details: not given; method in brief: as §4

SMILES | Activity
CCCCn1cc(Cc2cccc3ccccc23)c2cccc(OC)c21 | Active
CCCCn1cc(-c2ccc3ccccc3c2)c2cccc(OC)c21 | Active

target: Cannabinoid receptor 1 (Mus musculus) (UniProt P47746); experiment: Agonist activity at CB1 receptor in mouse Neuro2a cells assessed as inhibition of forskolin-stimulated adenylyl cyclase activity at 10 uM after 15 mins by liquid scintillation spectrophotometry; type: functional, cell-based; details: not given; method in brief: as §2

SMILES | inhibition
CCCCCCC(C)(C)c1ccc([C@@H]2C[C@H](O)CC[C@H]2CCCO)c(O)c1 | 45%
CCCCn1cc(C(=O)Cc2ccc(F)cc2)c2cccc(OC)c21 | -4%
CCCCn1cc(C(=O)Cc2cccc3ccccc23)c2cccc(OC)c21 | 34%
CCCCn1cc(C(=O)Cc2cccc(F)c2F)c2cccc(OC)c21 | 35%
CCCCn1cc(C(=O)Cc2ccccc2F)c2cccc(OC)c21 | 45%
CCCCn1cc(Cc2cccc3ccccc23)c2cccc(OC)c21 | 18%
CCCCn1cc(-c2ccc3ccccc3c2)c2cccc(OC)c21 | 16%
CCCCn1cc(C(=O)c2cccc3ccccc23)c2cccc(OC)c21 | 51%
COc1cccc2c(C(=O)c3cccc4ccccc34)cn(CCN3CCOCC3)c12 | 39%
CCCCn1cc(C(=O)c2cccc3ccccc23)c2cccc(O)c21 | 55%
CCCCn1cc(C(=O)c2ccc(F)cc2)c2cccc(OC)c21 | 45%
CCCCn1cc(-c2cccc3ccccc23)c2cccc(OC)c21 | 39%
CCCCn1cc(C(=O)Cc2ccccc2)c2cccc(OC)c21 | 34%
CCCCn1cc(C(=O)c2cccc3ccccc23)c2cc(O)ccc21 | 39%
CCCCn1cc(C(=O)c2cccc3ccccc23)c2cc(OC)ccc21 | 47%

system: Mus musculus; experiment: Toxicity in Swiss mouse assessed as alteration in total fluid intake at 10 mg/kg, ip for 10 days; type: organism-based; set-up: dose 10 mg/kg, route intraperitoneal; details: in vivo, 240 h; method in brief: as §3

SMILES | Activity
CCCCn1cc(Cc2cccc3ccccc23)c2cccc(OC)c21 | Toxic
CCCCn1cc(-c2ccc3ccccc3c2)c2cccc(OC)c21 | Toxic
Cc1c(C(=O)NN2CCCCC2)nn(-c2ccc(Cl)cc2Cl)c1-c1ccc(Cl)cc1 [RIMONABANT] | Toxic

target: T1, Cannabinoid receptor 2; experiment: Agonist activity at human CB2 receptor transfected in CHO cells assessed as inhibition of forskolin-stimulated adenylyl cyclase activity after 15 mins by liquid scintillation spectrophotometry; type: functional, cell-based; details: not given; method in brief: as §2

SMILES | Ki
CCCCn1cc(C(=O)c2cccc3ccccc23)c2ccccc21 | 9.8 nM
CCCCn1cc(C(=O)c2cccc3ccccc23)c2cccc(O)c21 | 78.3 nM

target: Cannabinoid receptor 1 (Mus musculus, UniProt P47746); experiment: Agonist activity at CB1 receptor in mouse Neuro2a cells assessed as inhibition of forskolin-stimulated adenylyl cyclase activity after 15 mins by liquid scintillation spectrophotometry; type: functional, cell-based; details: not given
Method in brief: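 Neuro2A cells with endogenous CB1, plated overnight to 80–90% confluency, labelled 4 h at 37 °C with [3H]adenine (2.5 μCi/mL) plus 0.5 mM IBMX. Then 15 min at 37 °C in Krebs Ringer HEPES with 0.5 mM IBMX, 10 μM forskolin and compound (0.1 nM–10 μM; 10 μM for the screen) or 0.2% ethanol vehicle, in triplicate. HCl stop, alumina column. [3H]cAMP is given as % of vehicle.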

Chain of Cannabinoid receptor 1 (P47746 whole entry): as the sequence (P47746 whole entry) above

SMILES | Ki | IC50
CCCCn1cc(C(=O)c2cccc3ccccc23)c2ccccc21 | 12.9 nM | 
CCCCn1cc(C(=O)c2cccc3ccccc23)c2cccc(O)c21 | 24.2 nM | 225 nM
